Experimental findings from PubChem BioAssay AID588762 (The Scripps Research Institute Molecular Screening Center, 2011) are described below.

This experiment addresses Epstein-Barr virus nuclear antigen 1 (EBNA-1), Human herpesvirus 4. Put plainly: relief of EBNA-1 Qp promoter repression – cell-based, luciferase, dose response, assay provider data, late-stage follow-up (AID 588762). The note with it: 293T Qp-promoter luciferase reporter, EBNA-1 repression. In short, it runs like this: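 Material: human 293T cells transiently co-transfected with Qp-promoter luciferase reporter, Flag-tagged EBNA-1; schedule: 48 h at 37 °C after plating; signal: luminescence from Steady-Glo luciferase reagent, rising as EBNA-1 repression lifts; read-out: concentration giving half-maximal luminescence stimulation, four-parameter sigmoidal fit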
On the technique in general: Reporter assays use an easily measured gene product as a stand-in for the process of interest.

Active and inactive are the calls of the source.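 How the source made its calls: active means fitted IC50 at or below 10 µM in the dose response luciferase test; inactive means IC50 weaker than 10 µM.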

Consider `COc1ccccc1C(=O)Nc1nc2ccc(S(C)(=O)=O)cc2s1`, for which the IC50 (commonly the concentration that gives 50% inhibition) is > 148 µM (inactive).

In the case of `CS(=O)(=O)c1ccc2nc(NC(=O)c3ccccc3Cl)sc2c1`, the IC50 was > 148 µM (inactive).

For the molecule `CCn1c(C)cc(C(=O)CSc2nnnn2-c2ccccc2)c1C`, the IC50 was > 148 µM (inactive).

As for `Cc1cc(C(=O)CSc2nnnn2-c2ccc(Cl)cc2)c(C)n1CC1CCCO1` (centres undefined), the IC50 was > 148 µM (inactive).

As for `Cc1ccccc1C(=O)Nc1nc2ccc(S(C)(=O)=O)cc2s1`, the IC50 was > 148 µM (inactive).

`Cc1cc(C(=O)CSc2nnnn2-c2cccc(F)c2)c(C)n1CC1CCCO1` (centres undefined): the IC50 is > 148 µM (inactive).

Regarding `COc1ccc(C(=O)Nc2nc3ccc(S(C)(=O)=O)cc3s2)cc1`, the IC50 entry was “inactive”.

On to `Cc1ccc(C(=O)Nc2nc3ccc(S(C)(=O)=O)cc3s2)cc1`, for which the IC50 was > 148 µM (inactive).

On to `Cc1cc(C(=O)CSc2nnnn2-c2ccccc2)c(C)n1C`, for which the IC50 entry is “inactive”.

With `COc1ccc2sc(NC(=O)c3ccc(C)c(C)c3)nc2c1`, the IC50 was > 148 µM (inactive).

`COCCn1c(C)cc(C(=O)CSc2nnnn2-c2ccccc2)c1C`: the IC50 is > 148 µM (inactive).

Turning to `COc1ccc(-n2nnnc2SCC(=O)c2cc(C)n(CC3CCCO3)c2C)cc1` (centres undefined), the IC50 is > 16.4 µM (inactive).

Turning to `Cc1ccc(C(=O)Nc2nc3ccc(Br)cc3s2)cc1C`, the IC50 was > 148 µM (inactive).

Take `O=C(CSc1nnnn1-c1ccccc1)c1ccn(CC2CCCO2)c1` (centres undefined): the IC50 is > 148 µM (inactive).

For `Cc1ccc(C(=O)Nc2nc3cc(F)ccc3s2)cc1C`, the IC50 was > 148 µM (inactive).

Take `Cc1cc(C(=O)CSc2nnnn2C2CC2)c(C)n1CC1CCCO1` (centres undefined): the IC50 entry is “inactive”.

As to `COc1ccc2nc(NC(=O)c3ccc(C)c(C)c3)sc2c1`, the IC50 was > 148 µM (inactive).

For `CS(=O)(=O)c1ccc2nc(NC(=O)c3ccccc3F)sc2c1`, the IC50 is > 148 µM (inactive).

`COc1cccc2sc(NC(=O)c3ccc(C)c(C)c3)nc12`: the IC50 was > 148 µM (inactive).

As for `CS(=O)(=O)c1ccc2nc(NC(=O)c3ccc(Cl)cc3)sc2c1`, the IC50 entry was “inactive”.

As to `Cc1ccccc1-n1nnnc1SCC(=O)c1cc(C)n(CC2CCCO2)c1C` (centres undefined), the IC50 was > 148 µM (inactive).

For `COc1cccc(C(=O)Nc2nc3ccc(S(C)(=O)=O)cc3s2)c1`, the IC50 entry was “inactive”.

Regarding `Cc1cccc(-n2nnnc2SCC(=O)c2cc(C)n(CC3CCCO3)c2C)c1` (centres undefined), the IC50 was > 148 µM (inactive).

For `Cc1cc(C(=O)CSc2nnnn2-c2ccccc2)c(C)n1Cc1cccs1`, the IC50 was > 148 µM (inactive).

As for `Cc1cc(C(=O)CSc2nnnn2C)c(C)n1CC1CCCO1` (centres undefined), the IC50 was > 148 µM (inactive).

For `Cc1ccc(C(=O)Nc2nc3cc(Br)ccc3s2)cc1C`, the IC50 is > 148 µM (inactive).

Turning to `CS(=O)(=O)c1ccc2nc(NC(=O)c3cccc(F)c3)sc2c1`, the IC50 was > 148 µM (inactive).

For `Cc1cccc(C(=O)Nc2nc3ccc(S(C)(=O)=O)cc3s2)c1`, the IC50 result is “inactive”.

`CS(=O)(=O)c1ccc2nc(NC(=O)c3cccc(Cl)c3)sc2c1`: the IC50 is > 148 µM (inactive).
